Legend:
[1] = melting temperature; fluorescence melt of hairpins on a sequencing array, two-state fit, raised by 9.35 °C to match UV melts; conditions: sodium 0.088 M
Outline: (§1)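 Folding enthalpy and melting temperature were estimated with bootstrapped two-state fits and combined across four replicates by inverse-variance weighting, with fitted temperatures raised by 9.35 °C to match UV melts. The data were Cy3 fluorescence of library hairpins, with annealed Cy3 and quencher oligos, on a sequenced MiSeq flow cell in 50 mM Na-HEPES pH 8.0, 25 mM NaCl, imaged in 2.5 °C steps up to 60 °C and normalised to pre-quench Cy3 and control constructs.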

[2] = folding enthalpy; higher = less favourable; fluorescence melt of hairpins on a sequencing array, two-state fit; conditions: sodium 0.088 M
Outline: as §1

Row | Sequence | Tm [1] [°C] | folding enthalpy [2] [kJ/mol]
1 | GTGATAGAAATATCAC ((((((....)))))) | 46.5 | -138
2 | GATCTATAGCTAGATC ((((((....)))))) | 36.5 | -120
3 | GGTTCTGGAAACAGAGCC ((.((((....)))).)) | 50.6 | -128
4 | CGAGGCGGAAACGCATCG (((.(((....))).))) | 64.2 | -155
5 | GCATCGCGAAAGCCTTGC (((..((....))..))) | 38.3 | -69.9
6 | GATCACCGAAAGGTTATC (((.(((....))).))) | 40.4 | -116
7 | GCGATTGGAAACAACCGC (((.(((....))).))) | 48.4 | -137
8 | GCCTGGCGAAAGCGAGGC ((((.((....)).)))) | 68.2 | -112
9 | GCGGGGACGAAAGTCCGC (((..(((....)))))) | 58.5 | -55.4
10 | GCTCGCGGAAACGTGGGC ((.(.((....)).).)) | 50.2 | -142
11 | GCCATGACGAAAGTCGGC (((..(((....)))))) | 51 | -83.6
12 | GGTGACGAAAGTCGACC ((((((....))).))) | 53.4 | -96.6
13 | GATCGTACCTACGATC ((((((....)))))) | 55.6 | -211
14 | GATAACGAAAGTTATC ((((((....)))))) | 53.9 | -138
15 | GTTTCGACGAAAGTCAAC (((..(((....)))))) | 22.9 | -40.1
16 | GAGGGCGAAAGCCGGCTC ((((((....)))..))) | 51 | -50.7
17 | GGCATGGGAAACCACGCC (((.(((....))).))) | 49.4 | -147
18 | GTACTCCGAAAGGACTAC (((.(((....))).))) | 33.2 | -58.8
19 | GCTGCCGAAAGGCCGAGC ((((((....)))..))) | 43.6 | -58.4
20 | GGTAAGGAAACTTACC ((((((....)))))) | 50.3 | -135
21 | GATCGATCAATCGATC ((((((....)))))) | 53.8 | -171
22 | GTGACAGGAAACTGTTAC ((.((((....)))).)) | 45.4 | -118
23 | GGGCACGGAAACACGCCC ((((..(....)..)))) | 46.2 | -128

Row | Sequence | Tm [1] [°C] | folding enthalpy [2] [kJ/mol]
24 | GATCCTGTTAAGGATC ((((((....)))))) | 65.7 | -204
25 | GAACAACCGAAAGGTTTC (((..(((....)))))) | 29.3 | -40.3
26 | GAGAGCGAAAGCTTTCTC ((((((....)))..))) | 46.6 | -89.7
27 | GTGTCAGGAAACTGGTAC ((..(((....)))..)) | 31.8 | -73.7
28 | GCACAGGGAAACCTGTAC (.(((((....))))).) | 40.3 | -52.9
29 | GCAAGGCGAAAGCGATGC (((..((....))..))) | 53.4 | -47.8
30 | GGCCTTTCGAAAGAAGCC (((..(((....)))))) | 37.2 | -125
31 | CGGGTACGGAAACGTCCG (((..(((....)))))) | 40 | -83.7
32 | GATCCCTTGGGGGATC ((((((....)))))) | 60.1 | -196
33 | CGGGCACGGAAACGTCCG (((..(((....)))))) | 38.9 | -83.3
34 | GCCTAGCGAAAGCTGAGC ((..(((....)))..)) | 48.8 | -44.8
35 | GATCATGACTATGATC ((((((....)))))) | 54.2 | -203
36 | GATGTGGGAAACCACGTC ((.((((....)))).)) | 51 | -111
37 | GATCGAGCATCGATC ((((((...)))))) | 58.7 | -173
38 | GACCGCGAAAGCGTAGTC ((((((....)))..))) | 46.5 | -61.2
39 | GGCCGCGAAAGCGATGCC ((((((....)))..))) | 59.3 | -105
40 | GTAGGCGAAAGCCAGTAC ((((((....)))..))) | 27.4 | -34.2
41 | GTGAATGGAAACACTCAC ((((.((....)).)))) | 34.4 | -103
42 | GTCGTCGAAAGACTTGAC ((((((....)))..))) | 38.4 | -71.1
43 | GCAGCTCCGAAAGGATGC (((..(((....)))))) | 41.5 | -67.8
44 | GATCCAATCTTGGATC ((((((....)))))) | 54.3 | -138
45 | GTCATGGGAAACCATGGC (.(((((....))))).) | 53.2 | -101
46 | GTTCGGGCGAAAGCCAAC (((..(((....)))))) | 26.2 | -44.9

Row | Sequence | Tm [1] [°C] | folding enthalpy [2] [kJ/mol]
47 | GTAGTCGAAAGACACTAC ((((((....)))..))) | 39.6 | -82.5
48 | GGAAACGAAAGTTTTCC ((((((....))).))) | 46.2 | -85.2
49 | GTGCGGGGAAACCCGTGC (..((((....))))..) | 53.8 | -80.3
50 | GTGCACGAAAGTGTTCAC ((((((....)))..))) | 37.4 | -51.6
51 | GCGTACGGAAACGTGCGC (((.(((....))).))) | 64.6 | -226
52 | GTCATACGAAAGTACGAC (((.(((....))).))) | 42.9 | -120
53 | GCACGGACGAAAGTCTGC (((..(((....)))))) | 42.5 | -53.9
54 | GGCGACCGAAAGGTGGCC (((.(((....))).))) | 67.9 | -122
55 | CGTCCGGAAACGGACACG ((((((....)))..))) | 42.9 | -33.9
56 | GTAACCGAAAGGTTCTAC ((((((....)))..))) | 37.7 | -47.4
57 | GATCGCGAAAGCGTGATC ((((((....)))..))) | 42.8 | -59.7
58 | GGGGTTCGAAAGAAACCC (((.(((....))).))) | 59.5 | -173
59 | GCGGGAGTCCGC ((((....)))) | 55.7 | -98.8
60 | GAGCCAGGAAACTAGCTC ((((.((....)).)))) | 37.4 | -110
61 | GTCGTCGAAAGACAGAC ((((((....))).))) | 51.6 | -112
62 | GATCTCGTGTGAGATC ((((((....)))))) | 53.1 | -155
63 | GAGGTTGAAAAACCTC ((((((....)))))) | 58.2 | -136
64 | GCAACGCGAAAGCAGTGC (((..((....))..))) | 52.1 | -55.5
65 | GCATACGGAAACATATGC (((((.(....).))))) | 37 | -102
66 | GATCAAAGCTTGATC ((((((...)))))) | 40.1 | -118
67 | GATCCAAAAGTGGATC ((((((....)))))) | 43.9 | -115
68 | GTCCGCGGAAACGCGAAC ((.((((....)))).)) | 50.9 | -69
69 | GAGTACGAAAGTAGCCTC ((((((....)))..))) | 27.3 | -49.4

Row | Sequence | Tm [1] [°C] | folding enthalpy [2] [kJ/mol]
70 | GATCTCCACCGAGATC ((((((....)))))) | 51.9 | -156
71 | GATCTGAATCAGATC ((((((...)))))) | 44.7 | -142
72 | GACCGGCGAAAGCCTGTC (((.(((....))).))) | 49.6 | -93.3
73 | GCGGTAGAAATACCGC ((((((....)))))) | 66.9 | -151
74 | GAAGTCCGAAAGGAATTC (((.(((....))).))) | 50.1 | -129
75 | GATCGGATGGCCGATC ((((((....)))))) | 56.1 | -125
76 | GAGCCCGGAAACGAGCTC ((((.((....)).)))) | 50.2 | -150
77 | GCGTCGGACGC ((((...)))) | 51.7 | -101
78 | GACTGTGGAAACACAATC ((.((((....)))).)) | 31.6 | -64.9
79 | GATTTCCGAAAGGATATC (((.(((....))).))) | 42 | -103
80 | GAGCTCCGAAAGGACCTC (((.(((....))).))) | 38.1 | -84.5
81 | GAAAGTGGAAACACCTTC (((.(((....))).))) | 28.8 | -40.1
82 | GTCCACGGAAACGTAGAC (((.(((....))).))) | 41 | -111
83 | GATCTTGAGCAAGATC ((((((....)))))) | 44.4 | -140
84 | GCAAGGCGAAAGCCACGC ((..(((....)))..)) | 47.1 | -61.2
85 | GGTTCTTCGAAAGAAACC (((..(((....)))))) | 29.1 | -56.2
86 | GATCCCCACGGGGATC ((((((....)))))) | 66.4 | -151
87 | GAATGGGAAACCATTC ((((((....)))))) | 51.7 | -158
88 | GAGTAGCGAAAGCTCCTC (((.(((....))).))) | 39.5 | -83.7
89 | GATGAGCGAAAGCTTATC (((.(((....))).))) | 49.1 | -118
90 | GTTCGTGGAAACACGAGC (.(((((....))))).) | 52.7 | -89.9
91 | GCGCCGCGAAAGCCGGGC ((.(.((....)).).)) | 55.3 | -66.3
92 | GATCACCGGAGTGATC ((((((....)))))) | 57.7 | -173
